GPR7 antagonist: human neuropeptides B/W receptor 1 antagonism; P48145; GPR7-expressing cells, fluorescence antagonist assay; inhibition, % at 4.4 µM; 290,000 tested, 1.1% active; in the data active means inhibition above about 16%, passing the limit was not always enough;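 further: cells stimulated with the agonist NPW; 0% = agonist with vehicle and 100% = vehicle without agonist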
Target sequence (P48145 whole entry, looked up): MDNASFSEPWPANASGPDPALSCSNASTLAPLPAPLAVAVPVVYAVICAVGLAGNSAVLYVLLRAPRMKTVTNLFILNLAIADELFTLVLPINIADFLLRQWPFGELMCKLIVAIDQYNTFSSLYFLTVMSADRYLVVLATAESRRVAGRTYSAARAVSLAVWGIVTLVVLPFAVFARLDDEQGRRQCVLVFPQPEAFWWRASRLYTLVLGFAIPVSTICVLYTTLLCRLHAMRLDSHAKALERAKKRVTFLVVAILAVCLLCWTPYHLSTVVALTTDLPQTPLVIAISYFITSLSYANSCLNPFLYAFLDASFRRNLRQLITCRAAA
OX1R antag-1: antagonists of human orexin 1 receptor (OX1R); O43613; OX1R-expressing cells, FRET antagonist read-out; inhibition, % at 6.6 µM; 330,000 tested, 1.8% active; in the data active means inhibition mostly above about 38%, no sharp cut-off; inactive means mostly below about 40%;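 further: 0% = agonist challenge alone and 100% = reference antagonist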
OX1R antag-2: antagonists of human orexin 1 receptor; AID 434989; inhibition, % at 5 µM; CHO/OX1R cells, Fluo-8 calcium fluorescence, orexin A; 330,000 tested, 0.43% active;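 active means inhibition above its plate's threshold, mean inhibition of all tested compounds on the plate plus 3 SD, cut at about 37% in these data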;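 further: 0% = orexin A challenge wells and 100% = SB-334867-A antagonist wells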
GalR3 antag: human GalR3 antagonism | O60755 | AID 651719 | HEK293 GalR3-CNG cAMP membrane potential fluorescence; galR3 body fused to GalR1 C-terminus | 360,000 tested, 0.44% active | inhibition, % at 3 µM;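 active means inhibition above the screen-wide average plus 3 SD, cut at about 13% in these data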;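 further: forskolin and galanin both at EC90 stimulate the cells; cAMP rise reported by CNG channel membrane potential dye signal; 0% = forskolin plus galanin with DMSO and 100% = forskolin alone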
CHO parental Ca: signal in parental CHO cells, OX1R antagonist counter-screen; parental CHO-K1, ATP-induced calcium, Fluo-8 fluorescence; inhibition, % at 5.6 µM; 330,000 tested, 0.63% active;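 active means inhibition above that plate's mean sample inhibition plus 3 SD, cut at about 26% in these data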;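 further: 0% = ATP-challenged DMSO wells and 100% = DMSO wells without ATP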
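material = parental CHO cells | also added = ATP as calcium-mobilizing challenge | dosing = single point at 5.6 µM | detection = intracellular calcium via Fluo-8 no-wash fluorescent dye | read-out = % inhibition | benchmarks = low control ATP plus DMSO, high control DMSO only | repeats = one well per compound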
Starred values were filed as active, the others as inactive. This is a sample that favours compounds with a hit; in the whole collection about 3.1% have one here.

What do the screens show for `CCOC(=O)c1oc2ccc(S(=O)(=O)n3nc(-c4ccc(OC)cc4)cc3N)cc2c1C`?
GPR7 antagonist: -10.8; OX1R antag-1: 30.3; OX1R antag-2: -28.1; GalR3 antag: 4.7; CHO parental Ca: 1.6

Results for COCCN(CCOC)C(=O)[C@H](CCc1ccccc1)NC(=O)[C@H]1O[C@@H](n2cnc3c(N)ncnc32)[C@H](O)[C@@H]1O ?
GalR3 antag: -6.2

How did CC(C)n1c(=N)c(C(=O)NCCc2ccccc2)cc2c(=O)n3ccccc3nc21 do in these assays?
GPR7 antagonist: 5.3; OX1R antag-1: 55.4*; OX1R antag-2: -16.3; GalR3 antag: -3.8; CHO parental Ca: -17.5

How did CC(C)C(=O)N1CCN(c2ccc(NC(=O)c3ccc([N+](=O)[O-])o3)cc2Cl)CC1 do in these assays?
GPR7 antagonist: -1.5; GalR3 antag: -1.6

How did Nc1ncnc2c1ncn2[C@@H]1O[C@H](C(=O)N[C@@H](CO)c2ccccc2)[C@@H](O)[C@H]1O do in these assays?
GalR3 antag: -5.6

What do the screens show for `CCCCNC(=S)Nc1ccc(C(F)(F)F)cc1`?
GPR7 antagonist: 0.7; OX1R antag-1: 64.6; OX1R antag-2: 28.7; GalR3 antag: -4.3; CHO parental Ca: 71.5*

Results for COc1ccc(NS(=O)(=O)c2ccc3oc(=O)ccc3c2)cc1 ?
GPR7 antagonist: -6.5; OX1R antag-1: 10.6; OX1R antag-2: -10.4; GalR3 antag: -11.3; CHO parental Ca: -2.3

What do the screens show for `Cc1noc(C)c1COc1ccc(C(=O)OCc2nnc(-c3ccc(Cl)cc3)o2)cc1`?
GPR7 antagonist: 12.1; OX1R antag-1: 39.2; OX1R antag-2: 54.0*; GalR3 antag: -4.3; CHO parental Ca: 34.9*

How did CC[C@]12c3[nH]c4ccccc4c3CCN1C(=O)C(CC(=O)NCCC1=CCCCC1)C[C@@H]2C(=O)N1CCN(C(=O)C2CC2)CC1 (stereo partly drawn) do in these assays?
OX1R antag-1: 4.7; OX1R antag-2: -43.9; GalR3 antag: -6.2; CHO parental Ca: -33.6

What do the screens show for `COc1ccccc1Cc1c(C2CCCCC2)nc2c(C)cc(Br)cn12`?
GalR3 antag: -5.3

How did Cc1ccc(S(=O)(=O)N2CCCC2C(=O)NC2CCCCC2)cc1 (stereo not drawn) do in these assays?
GPR7 antagonist: -5.6; OX1R antag-1: 57.4*; OX1R antag-2: 17.1; GalR3 antag: -0.7; CHO parental Ca: -5.4

How did Cc1cc(Br)ccc1OCC(=O)N(Cc1nc(-c2ccccc2)no1)C(C)C do in these assays?
GPR7 antagonist: -6.1; OX1R antag-1: 56.4*; OX1R antag-2: 37.5; GalR3 antag: -1.9; CHO parental Ca: -18.4

Results for C[C@@H]1Cn2cnc(C(=O)N[C@@H](Cc3c[nH]c4ccccc34)C(=O)OC(C)(C)C)c2C(=O)N1 ?
GalR3 antag: -5.2

What do the screens show for `C[C@H](CO)N1C[C@H](C)[C@@H](CN(C)C(=O)NC2CCCCC2)Oc2c(NS(=O)(=O)c3ccc(F)cc3)cccc2C1=O`?
OX1R antag-1: 4.7; OX1R antag-2: -52.0; GalR3 antag: -0.2; CHO parental Ca: -18.8

What do the screens show for `COc1cccc2c(=O)c3ccccc3oc12`?
GPR7 antagonist: -4.2; OX1R antag-1: 62.4*; OX1R antag-2: -8.8; GalR3 antag: -7.6; CHO parental Ca: -6.7

What do the screens show for `COc1cccc(-c2ccc(NC(=O)C3CCCN(Cc4cnn(C(C)C)c4)C3)cc2)c1` (stereo not drawn)?
GPR7 antagonist: 20.2*; OX1R antag-1: 4.5; OX1R antag-2: -13.6; GalR3 antag: -2.9; CHO parental Ca: -0.7

Results for COC(=O)c1cc2c(c3c4ccccc4n(S(=O)(=O)c4ccc(OC)cc4)c13)C(=O)N(Cc1ccccc1OC)C2 ?
GalR3 antag: -2.3

How did Nc1ncnc(Nc2ccccn2)c1[N+](=O)[O-] do in these assays?
GPR7 antagonist: -8.7; OX1R antag-1: 64.2*; OX1R antag-2: -9.5; GalR3 antag: -1.5; CHO parental Ca: 6.5

Results for CC(C)NC(=O)N1Cc2cc(C(=O)NC3CCC3)nc(-c3cccc(-c4cncnc4)c3)c2[C@H]1CCO ?
GalR3 antag: 1.8

What do the screens show for `Cc1cc(C)cc([C@H]2C[C@]34CN(Cc5ccccc5)S(=O)(=O)[C@H]3C[C@H]2O4)c1`?
GalR3 antag: -7.3

What do the screens show for `CCCn1cc(CCC(=O)Nc2ccc(Oc3cccnc3)cc2)c2ccccc21`?
GalR3 antag: -8.3

How did CCOC(=O)CS(=O)(=O)c1nc(-c2ccccc2)cc(C(F)(F)F)n1 do in these assays?
GPR7 antagonist: 38.6*; OX1R antag-1: 49.3; OX1R antag-2: 6.7; GalR3 antag: 7.0; CHO parental Ca: 7.9

What do the screens show for `CCC(Oc1ccc2c(=O)c(-c3ccccc3OC)coc2c1)C(=O)OCc1ccccc1` (stereo not drawn)?
GPR7 antagonist: -5.4; OX1R antag-1: 6.8; OX1R antag-2: -6.8; GalR3 antag: -2.1; CHO parental Ca: 57.3*
